Activity calls are given as the source filed them. The rule behind the calls is not given here.
Legend:
Mus musculus [1] = test: Antiinflammatory activity against carrageenan-induced paw edema in Swiss albino mouse assessed as swelling thickness at 100 mg/kg, po after 90 mins; assay type: functional
In short: (§1)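 Oral dosing in 0.5% CMC; vehicle to controls. Then carrageenan (0.5 mg/25 ll, freshly suspended in 154 mM saline) injected into the right hind paw subplantar tissue; saline into the left paw. Right-left footpad thickness difference measured by dial gauge calliper every 90 min over 6 h. Inhibition % is relative to vehicle control. n = 6; mean ± SEM.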

Mus musculus [2] = test: Antiinflammatory activity against carrageenan-induced paw edema in Swiss albino mouse assessed as swelling thickness at 100 mg/kg, po after 180 mins; assay type: functional; in short: as §1
Mus musculus [3] = test: Antiinflammatory activity against carrageenan-induced paw edema in Swiss albino mouse assessed as swelling thickness at 100 mg/kg, po after 270 mins; assay type: functional; in short: as §1
Mus musculus [4] = test: Antiinflammatory activity against carrageenan-induced paw edema in Swiss albino mouse assessed as swelling thickness at 100 mg/kg, po after 360 mins; assay type: functional; in short: as §1
Mus musculus [5] = test: Inhibition of carrageenan-induced paw edema in Swiss albino mouse at 100 mg/kg, po after 90 mins relative to control; assay type: functional; settings: 1.5 h; in short: as §1
Mus musculus [6] = test: Inhibition of carrageenan-induced paw edema in Swiss albino mouse at 100 mg/kg, po after 180 mins relative to control; assay type: functional; settings: 3 h; in short: as §1
Mus musculus [7] = test: Inhibition of carrageenan-induced paw edema in Swiss albino mouse at 100 mg/kg, po after 270 mins relative to control; assay type: functional; settings: 4.5 h; in short: as §1
Mus musculus [8] = test: Inhibition of carrageenan-induced paw edema in Swiss albino mouse at 100 mg/kg, po after 360 mins relative to control; assay type: functional; settings: 6 h; in short: as §1
Mus musculus [9] = test: Antiinflammatory activity in Swiss albino mouse assessed as inhibition of carrageenan-induced paw edema at 50 mg/kg, po; assay type: functional
Mus musculus [10] = test: Analgesic activity against p-benzoquinone-induced abdominal constriction in Swiss albino mouse assessed as number of writhings at 25 mg/kg, po; assay type: functional, Abdomen
In short: (§2)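 Test samples given orally in 0.5% CMC; vehicle to controls. 60 min later, 2.5% (v/v) p-benzoquinone in distilled water, 0.1 ml/10 g, given i.p. Mice housed singly; writhes counted for 15 min starting 5 min after injection. Activity is % change from vehicle controls. n = 6; mean ± SEM.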

Mus musculus [11] = test: Analgesic activity against p-benzoquinone-induced abdominal constriction in Swiss albino mouse assessed as number of writhings at 50 mg/kg, po; assay type: functional, Abdomen; in short: as §2
Mus musculus [12] = test: Analgesic activity against p-benzoquinone-induced abdominal constriction in Swiss albino mouse assessed as number of writhings at 100 mg/kg, po; assay type: functional, Abdomen; in short: as §2
Mus musculus [13] = test: Analgesic activity against p-benzoquinone-induced abdominal constriction in Swiss albino mouse assessed as number of writhings at 200 mg/kg, po; assay type: functional, Abdomen; in short: as §2
Mus musculus [14] = test: Inhibition of p-benzoquinone-induced writhing in Swiss albino mouse at 25 mg/kg, po relative to control; assay type: functional
In short: (§3)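 Mice, n = 6 per group, dosed orally with a suspension in 0.5% sodium CMC. 60 min later, 0.1 ml/10 g of 2.5% […] p-benzoquinone in distilled water given ip. Abdominal writhes counted per animal for 15 min, starting 5 min after injection. Expressed as % change in mean writhing count versus vehicle controls.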

Mus musculus [15] = test: Inhibition of p-benzoquinone-induced writhing in Swiss albino mouse at 50 mg/kg, po relative to control; assay type: functional; in short: as §3
Mus musculus [16] = test: Inhibition of p-benzoquinone-induced writhing in Swiss albino mouse at 100 mg/kg, po relative to control; assay type: functional; in short: as §3
Mus musculus [17] = test: Inhibition of p-benzoquinone-induced writhing in Swiss albino mouse at 200 mg/kg, po relative to control; assay type: functional; in short: as §3
Mus musculus [18] = test: Gastric-ulcerogenic effect in Swiss albino mouse assessed as lesions at 25 mg/kg, po; assay type: functional, organism-based; design: dose 25 mg/kg
In short: (§4)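 Mice killed under deep ether anesthesia 3 h after the writhing test; the oral dose in 0.5% CMC was the one used in that test. Stomachs removed, opened along the great curvature and examined under a dissecting microscope for lesions or bleeding. Reported as ratio of ulceration; n = 6.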

Mus musculus [19] = test: Gastric-ulcerogenic effect in Swiss albino mouse assessed as lesions at 50 mg/kg, po; assay type: functional, organism-based; design: dose 50 mg/kg; in short: as §4
Mus musculus [20] = test: Gastric-ulcerogenic effect in Swiss albino mouse assessed as lesions at 100 mg/kg, po; assay type: functional, organism-based; design: dose 100 mg/kg; in short: as §4
Mus musculus [21] = test: Antiinflammatory activity against carrageenan-induced paw edema in Swiss albino mouse assessed as swelling thickness at 25 mg/kg, po after 90 mins; assay type: functional; in short: as §1
Mus musculus [22] = test: Antiinflammatory activity against carrageenan-induced paw edema in Swiss albino mouse assessed as swelling thickness at 25 mg/kg, po after 180 mins; assay type: functional; in short: as §1
Mus musculus [23] = test: Antiinflammatory activity against carrageenan-induced paw edema in Swiss albino mouse assessed as swelling thickness at 25 mg/kg, po after 270 mins; assay type: functional; in short: as §1
Mus musculus [24] = test: Antiinflammatory activity against carrageenan-induced paw edema in Swiss albino mouse assessed as swelling thickness at 25 mg/kg, po after 360 mins; assay type: functional; in short: as §1
Mus musculus [25] = test: Antiinflammatory activity against carrageenan-induced paw edema in Swiss albino mouse assessed as swelling thickness at 50 mg/kg, po after 180 mins; assay type: functional; in short: as §1
Mus musculus [26] = test: Antiinflammatory activity against carrageenan-induced paw edema in Swiss albino mouse assessed as swelling thickness at 50 mg/kg, po after 270 mins; assay type: functional; in short: as §1
Mus musculus [27] = test: Antiinflammatory activity against carrageenan-induced paw edema in Swiss albino mouse assessed as swelling thickness at 50 mg/kg, po after 360 mins; assay type: functional; in short: as §1
Mus musculus [28] = test: Antiinflammatory activity against carrageenan-induced paw edema in Swiss albino mouse assessed as swelling thickness at 200 mg/kg, po after 90 mins; assay type: functional; in short: as §1
Mus musculus [29] = test: Antiinflammatory activity against carrageenan-induced paw edema in Swiss albino mouse assessed as swelling thickness at 200 mg/kg, po after 180 mins; assay type: functional; in short: as §1
Mus musculus [30] = test: Antiinflammatory activity against carrageenan-induced paw edema in Swiss albino mouse assessed as swelling thickness at 200 mg/kg, po after 270 mins; assay type: functional; in short: as §1
Mus musculus [31] = test: Antiinflammatory activity against carrageenan-induced paw edema in Swiss albino mouse assessed as swelling thickness at 200 mg/kg, po after 360 mins; assay type: functional; in short: as §1
Mus musculus [32] = test: Inhibition of carrageenan-induced paw edema in Swiss albino mouse at 25 mg/kg, po after 90 mins relative to control; assay type: functional; settings: 1.5 h; in short: as §1
Mus musculus [33] = test: Inhibition of carrageenan-induced paw edema in Swiss albino mouse at 25 mg/kg, po after 180 mins relative to control; assay type: functional; settings: 3 h; in short: as §1
Mus musculus [34] = test: Inhibition of carrageenan-induced paw edema in Swiss albino mouse at 25 mg/kg, po after 270 mins relative to control; assay type: functional; settings: 4.5 h; in short: as §1
Mus musculus [35] = test: Inhibition of carrageenan-induced paw edema in Swiss albino mouse at 25 mg/kg, po after 360 mins relative to control; assay type: functional; settings: 6 h; in short: as §1
Mus musculus [36] = test: Inhibition of carrageenan-induced paw edema in Swiss albino mouse at 50 mg/kg, po after 90 mins relative to control; assay type: functional; settings: 1.5 h
In short: (§5)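 Mice, n = 6 per group. Test agent given orally as a suspension in 0.5% sodium CMC in distilled water; controls received vehicle only. Afterwards, 0.5 mg/25 ll carrageenan in saline (154 mM NaCl) injected subplantar into the right hind paw, saline into the left. Right-minus-left footpad thickness measured by dial gauge caliper every 90 min for 6 h. Inhibition is relative to vehicle-control group means.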

Mus musculus [37] = test: Inhibition of carrageenan-induced paw edema in Swiss albino mouse at 50 mg/kg, po after 180 mins relative to control; assay type: functional; settings: 3 h; in short: as §1
Mus musculus [38] = test: Inhibition of carrageenan-induced paw edema in Swiss albino mouse at 50 mg/kg, po after 270 mins relative to control; assay type: functional; settings: 4.5 h; in short: as §5
Mus musculus [39] = test: Inhibition of carrageenan-induced paw edema in Swiss albino mouse at 50 mg/kg, po after 360 mins relative to control; assay type: functional; settings: 6 h; in short: as §5
Mus musculus [40] = test: Inhibition of carrageenan-induced paw edema in Swiss albino mouse at 200 mg/kg, po after 90 mins relative to control; assay type: functional; settings: 1.5 h; in short: as §1
Mus musculus [41] = test: Inhibition of carrageenan-induced paw edema in Swiss albino mouse at 200 mg/kg, po after 180 mins relative to control; assay type: functional; settings: 3 h; in short: as §1
Mus musculus [42] = test: Inhibition of carrageenan-induced paw edema in Swiss albino mouse at 200 mg/kg, po after 270 mins relative to control; assay type: functional; settings: 4.5 h; in short: as §1
Mus musculus [43] = test: Inhibition of carrageenan-induced paw edema in Swiss albino mouse at 200 mg/kg, po after 360 mins relative to control; assay type: functional; settings: 6 h; in short: as §1
Mus musculus [44] = test: Acute toxicity in Swiss albino mouse assessed as lethal effect at 25 mg/kg/day, po after 72 hrs; assay type: organism-based; design: route oral; settings: in vivo
In short: (§6)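 Oral single dose suspended in 0.5% carboxymethylcellulose, given after a 24 h fast; food and water returned 1 h after dosing. Vehicle-only controls. Mice observed at 1 h, then once daily for 72 h, for toxic signs and mortality.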

Mus musculus [45] = test: Acute toxicity in Swiss albino mouse assessed as lethal effect at 50 mg/kg/day, po after 72 hrs; assay type: organism-based; design: route oral; settings: in vivo; in short: as §6
Mus musculus [46] = test: Acute toxicity in Swiss albino mouse assessed as lethal effect at 100 mg/kg/day, po after 72 hrs; assay type: organism-based; design: route oral; settings: in vivo; in short: as §6
Mus musculus [47] = test: Acute toxicity in Swiss albino mouse assessed as lethal effect at 200 mg/kg/day, po after 72 hrs; assay type: organism-based; design: route oral; settings: in vivo; in short: as §6
Mus musculus [48] = test: Antiinflammatory activity against carrageenan-induced paw edema in Swiss albino mouse assessed as swelling thickness at 50 mg/kg, po after 90 mins; assay type: functional; in short: as §1

CCS(=O)(=O)c1nc(-c2ccc(Cl)cc2)n[nH]1
Activity (Mus musculus [1]): 27.2 10^-2mm
Activity (Mus musculus [2]): 31 10^-2mm
Activity (Mus musculus [3]): 34.5 10^-2mm
Activity (Mus musculus [4]): 35.3 10^-2mm
inhibition in vivo at 100 mg/kg (Mus musculus [5]): 39.3%
inhibition in vivo at 100 mg/kg (Mus musculus [6]): 39.8%
inhibition in vivo at 100 mg/kg (Mus musculus [7]): 41.3%
inhibition in vivo at 100 mg/kg (Mus musculus [8]): 48.7%
inhibition in vivo at 50 mg/kg (Mus musculus [9]): 40.2%
Activity (Mus musculus [10]): 37.8
Activity (Mus musculus [11]): 20.8
Activity (Mus musculus [12]): 20.4
Activity (Mus musculus [13]): 44.1
inhibition in vivo at 25 mg/kg (Mus musculus [14]): 26.5%
inhibition in vivo at 50 mg/kg (Mus musculus [15]): 59.5%
inhibition in vivo at 100 mg/kg (Mus musculus [16]): 56.9%
inhibition in vivo at 200 mg/kg (Mus musculus [17]): 18.5%
Activity (Mus musculus [18]): Active
Activity (Mus musculus [19]): Active
Activity (Mus musculus [20]): Active
Activity (Mus musculus [21]): 45.8 10^-2mm
Activity (Mus musculus [22]): 49.6 10^-2mm
Activity (Mus musculus [23]): 57.9 10^-2mm
Activity (Mus musculus [24]): 61.2 10^-2mm
Activity (Mus musculus [25]): 36.1 10^-2mm
Activity (Mus musculus [26]): 37.2 10^-2mm
Activity (Mus musculus [27]): 39.4 10^-2mm
Activity (Mus musculus [28]): 45.5 10^-2mm
Activity (Mus musculus [29]): 48.9 10^-2mm
Activity (Mus musculus [30]): 55.4 10^-2mm
Activity (Mus musculus [31]): 58.4 10^-2mm
inhibition in vivo at 25 mg/kg (Mus musculus [32]): 13.9%
inhibition in vivo at 25 mg/kg (Mus musculus [33]): 16.5%
inhibition in vivo at 25 mg/kg (Mus musculus [34]): 10.6%
inhibition in vivo at 25 mg/kg (Mus musculus [35]): 15%
inhibition in vivo at 50 mg/kg (Mus musculus [36]): 33.5%
inhibition in vivo at 50 mg/kg (Mus musculus [37]): 39.2%
inhibition in vivo at 50 mg/kg (Mus musculus [38]): 42.6%
inhibition in vivo at 50 mg/kg (Mus musculus [39]): 45.3%
inhibition in vivo at 200 mg/kg (Mus musculus [40]): 14.5%
inhibition in vivo at 200 mg/kg (Mus musculus [41]): 17.7%
inhibition in vivo at 200 mg/kg (Mus musculus [42]): 14.5%
inhibition in vivo at 200 mg/kg (Mus musculus [43]): 18.9%
Activity (Mus musculus [44]): Non-toxic
Activity (Mus musculus [45]): Non-toxic
Activity (Mus musculus [46]): Non-toxic
Activity (Mus musculus [47]): Non-toxic
Activity (Mus musculus [48]): 35.4 10^-2mm

Source: ChEMBL document CHEMBL1142894, “Preparation of 5-aryl-3-alkylthio-l,2,4-triazoles and corresponding sulfones with antiinflammatory-analgesic activity” (Bioorg Med Chem, 2007)
